Laboratory results published in ChEMBL document CHEMBL1124369, “Pyrido[3,4-e]-1,2,4-triazines and related heterocycles as potential antifungal agents” (1989).
≈ marks a conversion by molar mass, not a printed value.

Legend:
Candida albicans [1] = experiment: Antifungal activity against Candida albicans; assay type: functional
In short: (§1)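 Agar dilution MIC. Twofold serial drug dilutions in yeast nitrogen base medium with 1% dextrose, 0.15% asparagine and 1.5% agar. Agar surfaces inoculated using a Steers multiple inocula replicator, then incubated at 35 °C for 24-48 h. MIC was recorded as the lowest concentration inhibiting visible growth. Amphotericin B, miconazole and nystatin served as controls.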

Candida parapsilosis = experiment: Antifungal activity against Candida parapsilosis; assay type: functional; conditions: Lodderomyces parapsilosis; in short: as §1
Kluyveromyces marxianus [2] = experiment: Antifungal activity against Candida pseudotropicalis; Range is 2-4; assay type: functional; in short: as §1
Candida tropicalis [3] = experiment: Antifungal activity against Candida tropicalis; assay type: functional; in short: as §1
Trichophyton benhamiae [4] = experiment: Antifungal activity against Trichophyton mentagrophytes; assay type: functional, trychophyton mentagrophytes; in short: as §1
Trichophyton rubrum [5] = experiment: Antifungal activity against Trichophyton rubrum; assay type: functional; in short: as §1
Aspergillus niger [6] = experiment: Antifungal activity against Aspergillus niger; Range is 64-128; assay type: functional; in short: as §1
Aspergillus niger [7] = experiment: Antifungal activity against Aspergillus niger; Range is 32-64; assay type: functional; in short: as §1
Kluyveromyces marxianus [8] = experiment: Antifungal activity against Candida pseudotropicalis; Range is 8-16; assay type: functional; in short: as §1
Candida tropicalis [9] = experiment: Antifungal activity against Candida tropicalis; Range is 16-32; assay type: functional; in short: as §1
Trichophyton rubrum [10] = experiment: Antifungal activity against Trichophyton rubrum; Range is 8-16; assay type: functional
Trichophyton benhamiae [11] = experiment: Antifungal activity against Trichophyton mentagrophytes; Range is 8-16; assay type: functional, trychophyton mentagrophytes; in short: as §1
Aspergillus niger [12] = experiment: Antifungal activity against Aspergillus niger; assay type: functional; in short: as §1
Kluyveromyces marxianus [13] = experiment: Antifungal activity against Candida pseudotropicalis; assay type: functional; in short: as §1
Trichophyton benhamiae [14] = experiment: Antifungal activity against Trichophyton mentagrophytes; Range is 64-128; assay type: functional, trychophyton mentagrophytes; in short: as §1
Trichophyton rubrum [15] = experiment: Antifungal activity against Trichophyton rubrum; Range is 32-128; assay type: functional; in short: as §1
Candida albicans [16] = experiment: Antifungal activity against Candida albicans; Range is 32-64; assay type: functional; in short: as §1
Candida albicans [17] = experiment: Antifungal activity against Candida stellatoidea; assay type: functional; in short: as §1
Diutina rugosa = experiment: Antifungal activity against Candida rugosa; assay type: functional; in short: as §1
Trichophyton benhamiae [18] = experiment: Antifungal activity against Trichophyton mentagrophytes; Range is 32-128; assay type: functional, trychophyton mentagrophytes; in short: as §1
Trichophyton rubrum [19] = experiment: Antifungal activity against Trichophyton rubrum; Range is 64-128; assay type: functional
Mucor fragilis = experiment: Antifungal activity against Mucor fragilis; assay type: functional; in short: as §1
Candida albicans [20] = experiment: Antifungal activity against Candida albicans; Range is 8-16; assay type: functional; in short: as §1
Kluyveromyces marxianus [21] = experiment: Antifungal activity against Candida pseudotropicalis; Range is 0.25-4; assay type: functional; in short: as §1
Candida tropicalis [22] = experiment: Antifungal activity against Candida tropicalis; Range is 8-16; assay type: functional; in short: as §1
Aspergillus niger [23] = experiment: Antifungal activity against Aspergillus niger; Range is 8-16; assay type: functional; in short: as §1
Trichophyton rubrum [24] = experiment: Antifungal activity against Trichophyton rubrum; Range is 2-4; assay type: functional; in short: as §1
Candida tropicalis [25] = experiment: Antifungal activity against Candida tropicalis; Range is 4-8; assay type: functional; in short: as §1
Aspergillus niger [26] = experiment: Antifungal activity against Aspergillus niger; Range is 32-128; assay type: functional; in short: as §1
Trichophyton benhamiae [27] = experiment: Antifungal activity against Trichophyton mentagrophytes; Range is 8-32; assay type: functional, trychophyton mentagrophytes; in short: as §1
Trichophyton rubrum [28] = experiment: Antifungal activity against Trichophyton rubrum; Range is 16-32; assay type: functional; in short: as §1
Kluyveromyces marxianus [29] = experiment: Antifungal activity against Candida pseudotropicalis; Range is 32-64; assay type: functional; in short: as §1
Candida albicans [30] = experiment: Antifungal activity against Candida albicans; Range is 4-8; assay type: functional; in short: as §1
Kluyveromyces marxianus [31] = experiment: Antifungal activity against Candida pseudotropicalis; Range is 4-8; assay type: functional; in short: as §1
Trichophyton benhamiae [32] = experiment: Antifungal activity against Trichophyton mentagrophytes; Range is 4-8; assay type: functional, trychophyton mentagrophytes; in short: as §1
Kluyveromyces marxianus [33] = experiment: Antifungal activity against Candida pseudotropicalis; Range is 1-32; assay type: functional; in short: as §1
Candida tropicalis [34] = experiment: Antifungal activity against Candida tropicalis; Range is 32-64; assay type: functional; in short: as §1
Trichophyton benhamiae [35] = experiment: Antifungal activity against Trichophyton mentagrophytes; Range is 16-32; assay type: functional, trychophyton mentagrophytes
Aspergillus niger [36] = experiment: Antifungal activity against Aspergillus niger; Range is 16-32; assay type: functional; in short: as §1
Trichophyton benhamiae [37] = experiment: Antifungal activity against Trichophyton mentagrophytes; Range is 2-4; assay type: functional, trychophyton mentagrophytes; in short: as §1
Trichophyton rubrum [38] = experiment: Antifungal activity against Trichophyton rubrum; Range is 1-2; assay type: functional; in short: as §1

Structure (SMILES): c1ccc2c(c1)ncc1nc(-c3ccncc3)nnc12
- MIC (Candida albicans [1]): 128 µg/mL (≈ 494 µM)
- MIC (Candida parapsilosis): 128 µg/mL (≈ 494 µM)
- MIC (Kluyveromyces marxianus [2]): 2 µg/mL (≈ 7.71 µM)
- MIC (Candida tropicalis [3]): 128 µg/mL (≈ 494 µM)
- MIC (Trichophyton benhamiae [4]): 64 µg/mL (≈ 247 µM)
- MIC (Trichophyton rubrum [5]): 64 µg/mL (≈ 247 µM)
- MIC (Aspergillus niger [6]): 64 µg/mL (≈ 247 µM)

Structure (SMILES): Cc1nccc2nnc(-c3ccncc3)nc12
- MIC (Aspergillus niger [7]): 32 µg/mL (≈ 143 µM)
- MIC (Candida albicans [1]): 16 µg/mL (≈ 71.7 µM)
- MIC (Candida parapsilosis): 32 µg/mL (≈ 143 µM)
- MIC (Kluyveromyces marxianus [8]): 8 µg/mL (≈ 35.8 µM)
- MIC (Candida tropicalis [9]): 16 µg/mL (≈ 71.7 µM)
- MIC (Trichophyton rubrum [10]): 8 µg/mL (≈ 35.8 µM)
- MIC (Trichophyton benhamiae [11]): 8 µg/mL (≈ 35.8 µM)

Structure (SMILES): CC(=O)Nc1c(C)nc(C)c2nc(-c3ccc(F)cc3)nnc12
- MIC (Aspergillus niger [12]): 128 µg/mL (≈ 411 µM)
- MIC (Kluyveromyces marxianus [13]): 128 µg/mL (≈ 411 µM)
- MIC (Candida albicans [1]): 128 µg/mL (≈ 411 µM)
- MIC (Candida parapsilosis): 128 µg/mL (≈ 411 µM)
- MIC (Candida tropicalis [3]): 128 µg/mL (≈ 411 µM)
- MIC (Trichophyton benhamiae [14]): 64 µg/mL (≈ 206 µM)
- MIC (Trichophyton rubrum [15]): 32 µg/mL (≈ 103 µM)

Structure (SMILES): Cc1cc2nnc(-c3ccncc3)nc2c(C)n1
- MIC (Candida albicans [16]): 32 µg/mL (≈ 135 µM)
- MIC (Candida albicans [17]): 32 µg/mL (≈ 135 µM)
- MIC (Kluyveromyces marxianus [13]): 32 µg/mL (≈ 135 µM)
- MIC (Diutina rugosa): 32 µg/mL (≈ 135 µM)
- MIC (Candida tropicalis [3]): 128 µg/mL (≈ 539 µM)
- MIC (Trichophyton benhamiae [18]): 32 µg/mL (≈ 135 µM)
- MIC (Trichophyton rubrum [19]): 64 µg/mL (≈ 270 µM)
- MIC (Aspergillus niger [6]): 64 µg/mL (≈ 270 µM)
- MIC (Mucor fragilis): > 128 µg/mL

Structure (SMILES): Clc1ccc(COC(Cn2ccnc2)c2ccc(Cl)cc2Cl)c(Cl)c1 (stereo not given) [MICONAZOLE]
- MIC (Aspergillus niger [12]): 8 µg/mL (≈ 19.2 µM)
- MIC (Candida albicans [20]): 8 µg/mL (≈ 19.2 µM)
- MIC (Candida albicans [17]): 8 µg/mL (≈ 19.2 µM)
- MIC (Kluyveromyces marxianus [21]): 0.25 µg/mL (≈ 0.601 µM)
- MIC (Candida parapsilosis): 16 µg/mL (≈ 38.4 µM)
- MIC (Diutina rugosa): 8 µg/mL (≈ 19.2 µM)
- MIC (Candida tropicalis [22]): 8 µg/mL (≈ 19.2 µM)
- MIC (Trichophyton benhamiae [4]): 2 µg/mL (≈ 4.81 µM)
- MIC (Trichophyton rubrum [5]): 1 µg/mL (≈ 2.4 µM)
- MIC (Mucor fragilis): 8 µg/mL (≈ 19.2 µM)

Structure (SMILES): c1cc(-c2nnc3ccncc3n2)ccn1
- MIC (Aspergillus niger [23]): 8 µg/mL (≈ 38.2 µM)
- MIC (Candida albicans [17]): 32 µg/mL (≈ 153 µM)
- MIC (Candida albicans [1]): 8 µg/mL (≈ 38.2 µM)
- MIC (Candida parapsilosis): 8 µg/mL (≈ 38.2 µM)
- MIC (Kluyveromyces marxianus [2]): 2 µg/mL (≈ 9.56 µM)
- MIC (Diutina rugosa): 32 µg/mL (≈ 153 µM)
- MIC (Trichophyton benhamiae [4]): 4 µg/mL (≈ 19.1 µM)
- MIC (Trichophyton rubrum [24]): 2 µg/mL (≈ 9.56 µM)
- MIC (Mucor fragilis): 32 µg/mL (≈ 153 µM)
- MIC (Candida tropicalis [25]): 4 µg/mL (≈ 19.1 µM)

Structure (SMILES): Cc1cc2nnc(C)nc2c(C)n1
- MIC (Aspergillus niger [26]): 32 µg/mL (≈ 184 µM)
- MIC (Candida albicans [17]): 64 µg/mL (≈ 367 µM)
- MIC (Candida albicans [1]): 8 µg/mL (≈ 45.9 µM)
- MIC (Kluyveromyces marxianus [8]): 8 µg/mL (≈ 45.9 µM)
- MIC (Diutina rugosa): 64 µg/mL (≈ 367 µM)
- MIC (Candida tropicalis [3]): 32 µg/mL (≈ 184 µM)
- MIC (Trichophyton benhamiae [27]): 8 µg/mL (≈ 45.9 µM)
- MIC (Trichophyton rubrum [28]): 16 µg/mL (≈ 91.8 µM)
- MIC (Mucor fragilis): 16 µg/mL (≈ 91.8 µM)

Structure (SMILES): CN(C)c1ccc(-c2nnc3ccncc3n2)cc1
- MIC (Aspergillus niger [26]): 32 µg/mL (≈ 127 µM)
- MIC (Kluyveromyces marxianus [13]): 32 µg/mL (≈ 127 µM)
- MIC (Candida albicans [1]): 64 µg/mL (≈ 255 µM)
- MIC (Candida parapsilosis): 64 µg/mL (≈ 255 µM)
- MIC (Candida tropicalis [3]): 64 µg/mL (≈ 255 µM)
- MIC (Trichophyton benhamiae [4]): 8 µg/mL (≈ 31.8 µM)
- MIC (Trichophyton rubrum [24]): 2 µg/mL (≈ 7.96 µM)

Structure (SMILES): c1ccc(-c2nnc3ccncc3n2)nc1
- MIC (Aspergillus niger [12]): 32 µg/mL (≈ 153 µM)
- MIC (Candida albicans [17]): 16 µg/mL (≈ 76.5 µM)
- MIC (Candida albicans [1]): 64 µg/mL (≈ 306 µM)
- MIC (Candida parapsilosis): 64 µg/mL (≈ 306 µM)
- MIC (Kluyveromyces marxianus [29]): 32 µg/mL (≈ 153 µM)
- MIC (Diutina rugosa): 64 µg/mL (≈ 306 µM)
- MIC (Candida tropicalis [3]): 64 µg/mL (≈ 306 µM)
- MIC (Trichophyton benhamiae [4]): 32 µg/mL (≈ 153 µM)
- MIC (Trichophyton rubrum [24]): 2 µg/mL (≈ 9.56 µM)
- MIC (Mucor fragilis): 64 µg/mL (≈ 306 µM)

Structure (SMILES): Cc1cc2nncnc2c(C)n1
- MIC (Aspergillus niger [12]): 32 µg/mL (≈ 200 µM)
- MIC (Candida albicans [30]): 4 µg/mL (≈ 25 µM)
- MIC (Candida parapsilosis): 16 µg/mL (≈ 99.9 µM)
- MIC (Kluyveromyces marxianus [31]): 4 µg/mL (≈ 25 µM)
- MIC (Trichophyton benhamiae [32]): 4 µg/mL (≈ 25 µM)
- MIC (Trichophyton rubrum [5]): 4 µg/mL (≈ 25 µM)
- MIC (Candida tropicalis [25]): 4 µg/mL (≈ 25 µM)

Structure (SMILES): CCC1(Cc2ccccc2)N=Nc2ccncc2N1 (stereo not given)
- MIC (Aspergillus niger [12]): 128 µg/mL (≈ 507 µM)
- MIC (Kluyveromyces marxianus [33]): 1 µg/mL (≈ 3.96 µM)
- MIC (Candida albicans [1]): 128 µg/mL (≈ 507 µM)
- MIC (Candida parapsilosis): 128 µg/mL (≈ 507 µM)
- MIC (Candida tropicalis [34]): 32 µg/mL (≈ 127 µM)
- MIC (Trichophyton benhamiae [35]): 16 µg/mL (≈ 63.4 µM)
- MIC (Trichophyton rubrum [5]): 32 µg/mL (≈ 127 µM)

Structure (SMILES): c1cc2nncnc2cn1
- MIC (Aspergillus niger [36]): 16 µg/mL (≈ 121 µM)
- MIC (Candida albicans [20]): 8 µg/mL (≈ 60.5 µM)
- MIC (Candida albicans [17]): 8 µg/mL (≈ 60.5 µM)
- MIC (Kluyveromyces marxianus [13]): 4 µg/mL (≈ 30.3 µM)
- MIC (Candida parapsilosis): 16 µg/mL (≈ 121 µM)
- MIC (Diutina rugosa): 8 µg/mL (≈ 60.5 µM)
- MIC (Candida tropicalis [22]): 8 µg/mL (≈ 60.5 µM)
- MIC (Trichophyton benhamiae [37]): 2 µg/mL (≈ 15.1 µM)
- MIC (Trichophyton rubrum [38]): 1 µg/mL (≈ 7.57 µM)
- MIC (Mucor fragilis): 8 µg/mL (≈ 60.5 µM)
